# This is a sample that favours compounds with a hit; in the whole collection about 2.9% have one here.
# S100A4 MyoIIA: S100A4-myosin IIA interaction inhibition; P26447; S100A4/TAMRA-MyoIIA peptide fluorescence polarization; inhibition, % at 10.7 µM; 360,000 tested, 0.14% active; AID 652163;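 active = mean inhibition of at least 70% across replicates, with every replicate also reaching that level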
# Target sequence (P26447 whole entry, looked up): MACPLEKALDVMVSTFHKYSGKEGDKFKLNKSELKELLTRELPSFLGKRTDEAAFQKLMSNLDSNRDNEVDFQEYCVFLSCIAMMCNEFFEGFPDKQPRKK
#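 Material: S100A4 monomer protein | Medium: HEPES pH 7.2 with CaCl2, KCl, NaCl, DTT, Triton | Reagent: Labelled myosin peptide probe, 5 nM | Doses: One dose per compound | Times: 5 min incubation before reading | Benchmarks: Neutral control DMSO, positive control TFP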
# C2C12 statin: suppressors of simvastatin-induced myotoxicity in C2C12 myotubes. rescue of ATP level, % at 7.49 µM. AID 602340. 330,000 tested, 0.78% active. ATP luminescence, 48 h; scaled: DMSO 0, geranylgeraniol control 100;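 active = mean ATP rescue above about 67%, or every replicate alone reaching that limit, limit read from the data, passing the limit was not always enough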;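 note: myotubes were challenged with 10 µM simvastatin during compound exposure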
# DENV2 CPE rescue: DENV2-induced cell death inhibition; CPE inhibition, % at 9.99 µM; DENV2-infected cells, cytopathic effect rescue, plate reader; 350,000 tested, 1.7% active; in the data active = CPE inhibition above about 20%, passing the limit was not always enough; tested in BHK-21 cells;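 note: 0% = median of neutral control wells and 100% = median of positive control wells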
# PGC1a acetyl inh: lowers PGC1a acetylation signal in U2OS cells | AlphaScreen anti-acetyl-lysine; with virally co-expressed GCN5 acetyltransferase | 350,000 tested, 0.17% active | inhibition, % at 15.6 µM;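 active = every replicate shows inhibition of at least 40%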;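 note: 0% = neutral control wells and 100% = positive control wells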
# SIRT5 inh: blocks human SIRT5 desuccinylation of peptide; Q9NXA8; Purified SirT5, succinyl-peptide AMC, trypsin-coupled fluorescence; inhibition, % at 15 µM; 330,000 tested, 1.1% active; AID 652115; in the data active = inhibition above about 15%
# Target sequence (Q9NXA8 whole entry, looked up): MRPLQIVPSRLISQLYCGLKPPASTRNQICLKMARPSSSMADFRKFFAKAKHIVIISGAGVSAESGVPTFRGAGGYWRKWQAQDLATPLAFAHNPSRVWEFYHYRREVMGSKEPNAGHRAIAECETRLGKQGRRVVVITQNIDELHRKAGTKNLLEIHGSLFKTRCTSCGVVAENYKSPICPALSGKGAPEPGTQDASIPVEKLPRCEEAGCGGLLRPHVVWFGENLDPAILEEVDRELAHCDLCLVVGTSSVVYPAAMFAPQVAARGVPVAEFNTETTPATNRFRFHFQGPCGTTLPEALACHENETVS
# Starred values were filed as active, the others as inactive; . = not tested or not shown; ! = not active in a repeat.
SMILES,S100A4 MyoIIA,C2C12 statin,DENV2 CPE rescue,PGC1a acetyl inh,SIRT5 inh
C=CCC[C@@H](Cc1ccc(F)cc1)C(=O)OC[C@H]1CCCN1C(=O)[C@@H](CC=C)CC(=O)N[C@H](CO)Cc1ccccc1,2,-11,-3,1,12
Cc1nnc2n(C)c(=O)c3c4c(sc3n12)COC(C)(C)C4,-3,.,2,10,0
CC(=O)CSc1nc(C(F)(F)F)cc(=O)n1-c1ccccc1,.,151*,.,0,.
N#C[C@@H]1[C@@H](c2ccccc2-c2ccccc2)[C@H](CO)N1C(=O)Cc1cccnc1,-9,.,0,-1,1
C[C@H](CO)N1C[C@H](C)[C@H](CN(C)C(=O)Nc2cccc3ccccc23)OCCCC[C@H](C)Oc2ccc(NC(=O)Nc3ccc(F)cc3)cc2C1=O,-8,.,25*,1,0
CSc1cc(-c2ccc(Cl)cc2)c(C(=O)N2CCCC2)s1,.,126*,.,-19,.
COc1ccc(Cl)cc1-c1cc(C(=O)N[C@H](C)c2ccccc2)[nH]n1,141*,5,74*,-4,-4
C/C=C/c1ccc(C2[C@H]3CNC[C@@H]2N3S(=O)(=O)c2ccccc2OC)cc1 (some centres undefined),-14,.,0,1,-1
O=C(C[C@@H]1C[C@@H]2c3cc(NC(=O)C4CCC4)ccc3O[C@@H]2[C@@H](CO)O1)NCC1CC1,-6,-2,-3,1,-3
C[C@@H]1CCCCO[C@@H](CN(C)C(=O)Nc2ccc(C(F)(F)F)cc2)[C@H](C)CN([C@@H](C)CO)C(=O)c2cc(NS(=O)(=O)c3ccccc3)ccc2O1,0,.,54*,3,2
CCNC(=O)[C@H]1[C@H](CO)[C@H]2Cn3c(ccc(C4=CCCCC4)c3=O)[C@@H]1N2CCC(F)(F)F,4,.,-8,.,-30
C[C@H]1CN([C@@H](C)CO)C(=O)c2c(c3ccccc3n2C)-c2ccccc2CO[C@H]1CN(C)Cc1ccc2c(c1)OCCN2C,11,.,0,-2,14
C[C@@H]1CN([C@H](C)CO)C(=O)c2cc(NC(=O)Cc3cn(C)c4ccccc34)ccc2O[C@H]1CN(C)Cc1ccc(-c2ccccc2)cc1,-9,68*,2,-10,6
C[C@H]1CN([C@@H](C)CO)S(=O)(=O)c2ccc(/C=C/c3ccccc3)cc2O[C@H]1CN(C)C(=O)c1ccc2c(c1)OCO2,-36,-10,-2,-24,22*
O=C(c1ccccc1)C(O)(Cc1ccccc1)c1ccccc1 (centres undefined),1,-7,36*,-54,-2
CC(C)(C)OC(=O)N1CCC(C(=O)N[C@@H](Cc2ccccc2)C(=O)O)CC1,.,115*,.,-1,.
O=C(NC1CCCC1)[C@@H]1[C@@H](CO)[C@@H]2Cn3c(ccc(-c4ccncc4)c3=O)[C@@H]2N1CCc1ccccc1,9,-15,2,.,1
O=C(CCSc1nc(-c2ccc3c(c2)OCO3)cc(C(F)(F)F)n1)NCc1ccco1,1,2,6,2,-2
COC(=O)C[C@@H]1C[C@H]2c3cc(NC(=O)Cc4ccncc4)ccc3O[C@H]2[C@H](CO)O1,5,4,8,4,15*
CC(C)CC#Cc1ccc2c(c1)O[C@H](CN(C)C(=O)C1CCCCC1)[C@H](C)CN([C@@H](C)CO)S2(=O)=O,6,-22,7,10,22*
CCC(=O)Nc1ccc2c(c1)C(=O)N(C)[C@@H]1CC[C@@H](CC(=O)NC3Cc4ccccc4C3)O[C@H]1CO2,-1,-15,8,-2,0
Cn1c(=O)c2nc(Cl)c(-c3ccccc3)nc2n(C)c1=O,0,.,55*,.,.
N#Cc1c(/N=C/c2cccs2)sc2c1CCC2,.,3,.,6,.
CCCn1c(-c2cccnc2Cl)nc2cc(Cl)c(Cl)cc21,-2,72*,-4,-15,1
C[C@H]1CCCCO[C@H](CN(C)CC2CC2)[C@@H](C)CN([C@@H](C)CO)C(=O)c2cc(NC(=O)C3CCCCC3)ccc2O1,2,.,0,6,-1
SMILES,S100A4 MyoIIA,C2C12 statin,DENV2 CPE rescue,PGC1a acetyl inh,SIRT5 inh
C/C=C/c1ccc([C@@H]2[C@H](CO)N(CC3CC3)[C@H]2CNC(=O)c2ccccc2)cc1,-3,-27,14,-18,-2
C[C@@H]1CN([C@H](C)CO)C(=O)c2cc(NC(=O)CCC(F)(F)F)ccc2O[C@H]1CN(C)Cc1ccc(C(=O)Nc2ccccc2N)cc1,-19,.,20*,5,.
CC(C)NC(=O)N(C)C[C@@H]1Oc2cc(-c3ccncc3)ccc2S(=O)(=O)N([C@H](C)CO)C[C@H]1C,160*,-11,-2,0,0
CC(C)NC(=O)N1[C@H](CO)[C@H]2c3ccccc3N(C(=O)Nc3ccccc3)C[C@H]21,9,-15,21*,7,-1
Cc1noc(C)c1NC(=O)N(C)C[C@H]1Oc2ccc(NC(=O)NC(C)C)cc2CC(=O)N([C@H](C)CO)C[C@H]1C,3,-11,11,4,21*
C[C@H]1CCCCO[C@H](CN(C)S(=O)(=O)c2ccc(F)cc2)[C@@H](C)CN([C@@H](C)CO)C(=O)c2cc(NC(=O)c3ccccc3)ccc2O1,-7,.,4,-1,8
FC(F)(F)c1nnc(-c2ccccc2)nc1N1CCOCC1,.,7,.,-20,.
Cc1ccc2[nH]c(C(=O)N3CCN(C=O)CC3)cc2c1,2,-2,0,27,16*
CCCC(=O)Nc1ccc(NC(=O)c2cccs2)cn1,.,-34,.,4,.
Cc1cccc(/C=N\Nc2cn[nH]c(=O)c2Cl)c1,1,102*,.,-5,6
O=C(CSc1nnnn1-c1cccc2c1CCCC2)N1CCCCC1,.,105*,.,-3,.
c1ccc(-c2n[nH]c3c2CCC3)cc1,.,26,.,3,.
Cc1ccc(S(=O)(=O)CCC(=O)Nc2cccc(Cl)c2)cc1,-5,108*,7,-7,-1
C[C@H](CO)N1C[C@H](C)[C@H](CN(C)Cc2ccccc2)Oc2ccc(NC(=O)Nc3ccc(C(F)(F)F)cc3)cc2C1=O,-7,-21,-2,4,1
COc1ccc(C(=O)OCC(=O)Nc2ncc([N+](=O)[O-])s2)cc1OC,-9,-1,0,10,6
CN1C(=O)N[C@@H]2c3ccccc3O[C@@]1(C)[C@@H]2COC(=O)c1ccc([N+](=O)[O-])cc1,-13,.,38*,0,2
CN1c2ccc(-c3cccc(C#N)c3)cc2[C@@H]2[C@@H](CCN2S(=O)(=O)c2ccc(F)cc2)[C@@H]1CO,-1,1,20,-24,4
CCOC(=O)C1=CN2CCCC[C@@H]2CC1=O,-8,10,-9,-5,.

# High-throughput results (PubChem)
